{"source": "paper PMC3383288", "about": "(International Journal of Nanomedicine, 2012)", "key": {"[1]": {"test_system": "advanced gastric cancer", "settings": "monotherapy, patients with advanced gastric cancer; cited from earlier work"}, "[2]": {"test": "Toxicology studies in mice", "assay_type": "in vivo, mice (Crlj:CD1 (ICR))", "settings": "for ALT / AST / CRE / UN: native DTX 10 mg/kg iv x3 at 4-day intervals, one mouse", "procedure,_shortened": "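Male Crlj:CD1 (ICR) mice (n = 10) received iv dosing three times at 4-day intervals, and condition and body weight were followed for 49 days. Mice were killed one at a time for blood collection and autopsy, including macroscopic review of liver and bone marrow. AST, ALT, creatinine and urea nitrogen were run on a clinical chemistry analyzer, with hematology on an automated analyzer.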"}, "[3]": {"test": "Toxicology study in cynomolgus monkeys", "assay_type": "in vivo", "procedure,_shortened": "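Male cynomolgus monkeys aged 3–4 years (2.5–3.7 kg, n = 3) were dosed iv three times at 2-week intervals. Food consumption, general condition and body weight were followed for 42 days. White blood cell and neutrophil counts were monitored. Values are means of three monkeys with standard deviation.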"}, "[4]": {"test_system": "MDA-MB-231 human breast tumor", "test": "MDA-MB-231 human breast tumor xenograft model", "assay_type": "in vivo, nude mice", "procedure,_shortened": "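3 × 10^6 cells in 50% Matrigel were injected subcutaneously into the backs of female 5-week-old nude mice. Dosing started on day 0: three tail-vein iv injections at 4-day intervals, with an untreated control group. Tumor volume and body weight were tracked. Points are means of seven mice with standard error.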"}, "[5]": {"test": "Toxicity dose-finding study in nude mice", "assay_type": "in vivo"}, "[6]": {"test_system": "OCUM-2MLN human scirrhous gastric carcinoma", "test": "OCUM-2MLN orthotopic scirrhous gastric carcinoma model", "assay_type": "in vivo, nude mice", "settings": "DTX 10 mg/kg; data not shown"}, "[7]": {"settings": "once-every-3-week schedule; cited from earlier work"}, "[8]": {"test": "Tissue distribution in tumor-bearing mice", "assay_type": "in vivo, nude mice", "settings": "for AUC of DTX: native DTX 10 mg/kg", "procedure,_shortened": "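Female nude mice bearing subcutaneous xenografts (cells in 50% Matrigel) got a single iv dose when tumors reached about 400 mm3. Free drug was sampled at 0.083, 1, 6, 24 and 48 h (n = 3 per time). Heart blood was taken under ether into heparin, and plasma was spun at 4°C. Organs were rinsed, stored at −30°C and homogenized 25% w/w in PBS pH 7.4. Drug was quantified by reversed-phase HPLC at 40°C.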"}, "[9]": {"settings": "native DTX 3 mg/kg iv three times at 2-week intervals"}}}
{"smiles": "CC(=O)O[C@@]12CO[C@@H]1C[C@H](O)[C@@]1(C)C(=O)[C@H](O)C3=C(C)[C@@H](OC(=O)[C@H](O)[C@@H](NC(=O)OC(C)(C)C)c4ccccc4)C[C@@](O)([C@@H](OC(=O)c4ccccc4)[C@H]21)C3(C)C", "note": "[Native DTX, Docetaxel]", "values": [{"measurement": "response rate", "setting": "[1]", "result": 20, "unit": "%"}, {"measurement": "ALT", "setting": "[2]; Day 1", "result": 28, "unit": "U/L"}, {"measurement": "AST", "setting": "[2]; Day 1", "result": 85, "unit": "U/L"}, {"measurement": "CRE", "setting": "[2]; Day 1", "result": 0.07, "unit": "mg/dL"}, {"measurement": "UN", "setting": "[2]; Day 1", "result": 26.1, "unit": "mg/dL"}, {"measurement": "ALT", "setting": "[2]; Day 7", "result": 44, "unit": "U/L"}, {"measurement": "AST", "setting": "[2]; Day 7", "result": 239, "unit": "U/L"}, {"measurement": "CRE", "setting": "[2]; Day 7", "result": 0.17, "unit": "mg/dL"}, {"measurement": "UN", "setting": "[2]; Day 7", "result": 27.1, "unit": "mg/dL"}, {"measurement": "ALT", "setting": "[2]; Day 10", "result": 23, "unit": "U/L"}, {"measurement": "AST", "setting": "[2]; Day 10", "result": 91, "unit": "U/L"}, {"measurement": "CRE", "setting": "[2]; Day 10", "result": 0.14, "unit": "mg/dL"}, {"measurement": "UN", "setting": "[2]; Day 10", "result": 25.4, "unit": "mg/dL"}, {"measurement": "ALT", "setting": "[2]; Day 14", "result": 19, "unit": "U/L"}, {"measurement": "AST", "setting": "[2]; Day 14", "result": 62, "unit": "U/L"}, {"measurement": "CRE", "setting": "[2]; Day 14", "result": 0.20, "unit": "mg/dL"}, {"measurement": "UN", "setting": "[2]; Day 14", "result": 30.5, "unit": "mg/dL"}, {"measurement": "ALT", "setting": "[2]; Day 21", "result": 24, "unit": "U/L"}, {"measurement": "AST", "setting": "[2]; Day 21", "result": 71, "unit": "U/L"}, {"measurement": "CRE", "setting": "[2]; Day 21", "result": 0.12, "unit": "mg/dL"}, {"measurement": "UN", "setting": "[2]; Day 21", "result": 20.0, "unit": "mg/dL"}, {"measurement": "ALT", "setting": "[2]; Day 28", "result": 22, "unit": "U/L"}, {"measurement": "AST", "setting": "[2]; Day 28", "result": 65, "unit": "U/L"}, {"measurement": "CRE", "setting": "[2]; Day 28", "result": 0.15, "unit": "mg/dL"}, {"measurement": "UN", "setting": "[2]; Day 28", "result": 41.4, "unit": "mg/dL"}, {"measurement": "ALT", "setting": "[2]; Day 35", "result": 46, "unit": "U/L"}, {"measurement": "AST", "setting": "[2]; Day 35", "result": 171, "unit": "U/L"}, {"measurement": "CRE", "setting": "[2]; Day 35", "result": 0.12, "unit": "mg/dL"}, {"measurement": "UN", "setting": "[2]; Day 35", "result": 28.0, "unit": "mg/dL"}, {"measurement": "ALT", "setting": "[2]; Day 42", "result": 27, "unit": "U/L"}, {"measurement": "AST", "setting": "[2]; Day 42", "result": 83, "unit": "U/L"}, {"measurement": "CRE", "setting": "[2]; Day 42", "result": 0.11, "unit": "mg/dL"}, {"measurement": "UN", "setting": "[2]; Day 42", "result": 22.1, "unit": "mg/dL"}, {"measurement": "ALT", "setting": "[2]; Day 49", "result": 22, "unit": "U/L"}, {"measurement": "AST", "setting": "[2]; Day 49", "result": 56, "unit": "U/L"}, {"measurement": "CRE", "setting": "[2]; Day 49", "result": 0.12, "unit": "mg/dL"}, {"measurement": "UN", "setting": "[2]; Day 49", "result": 23.5, "unit": "mg/dL"}, {"measurement": "myelosuppression", "setting": "[2]; NC-6301 50 mg/kg, native DTX 10 mg/kg, data not shown", "result": "mild and transient"}, {"measurement": "change in liver- or kidney-related blood test markers", "setting": "[2]; three injections, NC-6301 50 mg/kg, native DTX 10 mg/kg, 49 days", "result": "No significant change"}, {"measurement": "adverse effects", "setting": "[3]; native DTX 3 mg/kg", "result": "adverse effects including gastrointestinal symptoms"}, {"measurement": "additional weight lost compared with animals administered NC-6301", "setting": "[3]; [9]", "result": "up to 20%"}, {"measurement": "white blood cell count and neutrophil count", "setting": "[3]; [9]", "result": "significantly decreased"}, {"measurement": "decrease in food consumption", "setting": "[3]; native DTX 3 mg/kg, NC-6301 3 or 6 mg/kg, iv three times at 2-week intervals", "result": "critical decrease"}, {"measurement": "maximum body weight loss", "setting": "[4]; native DTX 10 mg/kg iv x3, mice bearing MDA-MB-231 xenograft", "result": "approximately 10%"}, {"measurement": "effect on tumor growth", "setting": "[4]; three injections at 4-day intervals, NC-6301 50 mg/kg, native DTX 10 mg/kg", "result": "transient and slight regression"}, {"measurement": "MTD converted to human equivalent", "setting": "[5]; mouse MTD 10 mg/kg, three times at 4-day intervals", "result": 30.3, "unit": "mg/m^2"}, {"measurement": "body weight change", "setting": "[5]; native DTX 15 mg/kg vs less than 15 mg/kg, iv three times every 4 days", "result": "significant decrease in body weight"}, {"measurement": "body weight loss compared with NC-6301 at the higher dose", "setting": "[6]", "result": "worse"}, {"measurement": "MTD in humans", "setting": "[7]", "result": 100, "unit": "mg/m^2"}, {"measurement": "AUC of DTX", "setting": "[8]; Heart", "result": "9.5 μg/g or mL · h"}, {"measurement": "AUC of DTX", "setting": "[8]; Kidney", "result": "44.2 μg/g or mL · h"}, {"measurement": "AUC of DTX", "setting": "[8]; Liver", "result": "40.1 μg/g or mL · h"}, {"measurement": "AUC of DTX", "setting": "[8]; Lung", "result": "13.6 μg/g or mL · h"}, {"measurement": "AUC of DTX", "setting": "[8]; Plasma", "result": "6.7 μg/g or mL · h"}, {"measurement": "AUC of DTX", "setting": "[8]; Spleen", "result": "27.3 μg/g or mL · h"}, {"measurement": "AUC of DTX", "setting": "[8]; Tumor", "result": "12.6 μg/g or mL · h"}, {"measurement": "time DTX in plasma remained over 0.1 μg/mL", "setting": "[8]; native DTX 10 mg/kg iv", "result": "less than 5 hours"}]}
